We go through 13 molecules from ChEMBL document CHEMBL3098010, “Synthesis and biological evaluation of 3-hydroxymethyl-5-(1H-1,2,3-triazol) isoxazolidines” (Bioorg Med Chem, 2013).

Calls of active or inactive are those of the source. No cut-off for these calls is given here.

One may read the IC50 as the midpoint of a concentration-inhibition curve. Low readings indicate inhibition by little substance, high ones a need for much substance.

In test [1] the test system is 8305C. Description: Cytotoxicity against human 8305C cells after 24 hrs by MTT assay. It counts as functional, cell-based. Summed up:
(§1)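 FTC-133 (DMEM, 2 mM GlutaMAX, 10% FBS) and 8305C (MEM, 2 mM GlutaMAX, 10% FBS, 1% non-essential amino acids) cells are exposed to compound at 0.5–20 µM for 24 h at 37 °C, 5% CO2. MTT is added (20 µL of 0.5% in PBS, pH 7.4) for 1 h, then dissolved in DMSO and read at 570 nm. IC50 is taken graphically from dose–effect curves. Mean of four independent experiments in triplicate.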

Test [2] has as its system FTC-133. In words: Induction of apoptosis in human FTC-133 cells assessed as caspase-3 positive cells at 5 uM after 24 hrs by immunohistochemical analysis. The test is classed as functional, cell-based. Summed up: (§2)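 Cells on chamber slides are treated 24 h with 5 µM compound, then fixed in 4% paraformaldehyde for 20 min. Unspecific sites are blocked with 1% NGS for 1 h, then cells are incubated overnight at 37 °C with mouse anti-caspase-3 (1:200) and a TRITC anti-mouse secondary. Caspase-3-positive cells are counted by fluorescence microscopy in four fields per coverslip across four experiments.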

Test [3] deals with 8305C. In words: Induction of apoptosis in human 8305C cells assessed as caspase-3 positive cells at 5 uM after 24 hrs by immunohistochemical analysis. It counts as functional, cell-based. The procedure, abridged: as §2
Test [4] has as its system FTC-133. In words: Cytotoxicity against human FTC-133 cells after 24 hrs by MTT assay. It counts as functional, cell-based. Particulars: FTC-133, 24 h. The procedure, abridged: as §1
For orientation: Formazan colour is commonly taken as a measure of viable cells.

The subject of test [5] is FTC-133. In words: Induction of apoptosis in human FTC-133 cells assessed as DNA fragmentation at 5 uM after 24 hrs by TUNEL assay (reference value: 3 +/- 1%). The test is classed as functional.
Test [6] has as its system 8305C. In words: Induction of apoptosis in human 8305C cells assessed as DNA fragmentation at 5 uM after 24 hrs by TUNEL assay (reference value: 2 +/- 1%). It counts as functional.

In the case of `CN1O[C@@H](n2cc(-c3ccc(F)cc3)nn2)C[C@@H]1CO`, the IC50 in the test on 8305C [1] came to 6.76 µM; with FTC-133 [4], 6.07 µM. For the same molecule, the result in the test with FTC-133 [2] and in the test on 8305C [3] was Active.
For `COc1ccc(-c2cn([C@@H]3C[C@H](CO)N(C)O3)nn2)cc1` (relative stereo), the IC50 in the test with 8305C [1] amounted to 7.18 µM; in the test with FTC-133 [4], 6.48 µM. In addition, the outcome with FTC-133 [2] and with 8305C [3] was Active.
For `CN1O[C@@H](n2cc(-c3ccccc3)nn2)C[C@@H]1CO` (relative stereo), the IC50 with 8305C [1] stood at 7.14 µM; in the test with FTC-133 [4] it was 6.03 µM. The result in the test with FTC-133 [2] and in the test on 8305C [3] was Active.
With `CN1O[C@H](n2cc(-c3ccccc3)nn2)C[C@@H]1CO` (relative stereo), the IC50 in the test with 8305C [1] amounted to 8.76 µM; with FTC-133 [4], 6.33 µM. Also, the result in the test with FTC-133 [2] and in the test with 8305C [3] was Active.
`CN1O[C@@H](n2ccnn2)C[C@@H]1CO` (relative stereo): the concentration for half-maximal inhibition (IC50) with 8305C [1] was 7.96 µM; with FTC-133 [4] it was 6.53 µM. Moreover, the outcome in the test on FTC-133 [2] and in the test with 8305C [3] was Active.
As to `CN1O[C@H](n2ccnn2)C[C@@H]1CO` (relative stereo), the IC50 in the test on 8305C [1] is 8.13 µM; with FTC-133 [4], 6.3 µM. For the same molecule, the outcome in the test on FTC-133 [2] and in the test on 8305C [3] was Active.
As for `CCCc1cn([C@H]2C[C@H](CO)N(C)O2)nn1` (relative stereo), the results for the Activity in the test with FTC-133 [5] and with 8305C [6] were 95% and 90%, respectively. Also, the IC50 in the test with 8305C [1] was 5.82 µM; with FTC-133 [4] it was 3.87 µM. For the same molecule, the result in the test with FTC-133 [2] and in the test on 8305C [3] was Active.
With `CCCc1cn([C@@H]2C[C@H](CO)N(C)O2)nn1` (relative stereo), the IC50 was found to be 6.87 µM in the test on 8305C [1] and 4.71 µM in the test with FTC-133 [4]. The outcome in the test with FTC-133 [2] and in the test on 8305C [3] was Active.
As for `COc1ccc(-c2cn([C@H]3C[C@H](CO)N(C)O3)nn2)cc1` (relative stereo), the IC50 with 8305C [1] is 8.01 µM; in the test with FTC-133 [4] it was 7 µM. Moreover, the outcome in the test with FTC-133 [2] and in the test on 8305C [3] was Active.
Take `CCCCCc1ccc(-c2cn([C@H]3C[C@H](CO)N(C)O3)nn2)cc1` (relative stereo): the IC50 was found to be 5.96 µM in the test on 8305C [1] and 3.95 µM in the test with FTC-133 [4]. For the same molecule, the outcome with FTC-133 [2] and in the test with 8305C [3] was Active.
In the case of `CCCCCc1ccc(-c2cn([C@@H]3C[C@H](CO)N(C)O3)nn2)cc1` (relative stereo), the IC50 stood at 6.24 µM in the test on 8305C [1] and 4.49 µM with FTC-133 [4]. Further, the result in the test on FTC-133 [2] and with 8305C [3] was Active.
With `CN1O[C@H](n2cc(-c3ccc(F)cc3)nn2)C[C@@H]1CO` (relative stereo), the IC50 came out at 6.85 µM in the test on 8305C [1] and 5.85 µM with FTC-133 [4]. The outcome with FTC-133 [2] and with 8305C [3] was Active.
Take `Nc1ccn([C@@H]2O[C@H](CO)[C@@H](O)C2(F)F)c(=O)n1` [GEMCITABINE]: the IC50 with 8305C [1] came out at 4.53 µM; in the test with FTC-133 [4], 3.36 µM. For the same molecule, the outcome in the test with FTC-133 [2] and in the test on 8305C [3] was Active.
